Tested on: HEK-293T
Experiment: Multiplex assay against HEK293T;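 as to Population Tubulin-Different-Phenotype (%): share of the cells with healthy nuclei that show this phenotype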
Format: toxicity, cell-based
Settings: human
Outline: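 Compound was added to live cells that had been stained at seeding with Hoechst33342, BioTracker Green Microtubule Cytoskeleton Dye, MitoTracker Red and Annexin V Alexa Fluor 680, and imaging followed on a CQ1 microscope at 37°C and 5% CO2. CellPathfinder machine-learning gating divided cells into Hoechst high-intensity objects or normal cells, normal cells into healthy, pyknosed or fragmented nuclei, and pyknosed cells into mitotic or apoptotic. Tubulin, mitochondrial-mass and membrane-permeability phenotypes are per cents of healthy-nucleus cells.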

[1] = 12 h, 1 µM, compound concentration 1 uM, replicate 1
[2] = 12 h, 1 µM, compound concentration 1 uM, replicate 2
[3] = 12 h, 10 µM, compound concentration 10 uM, replicate 1
[4] = 12 h, 10 µM, compound concentration 10 uM, replicate 2
[5] = 24 h, 1 µM, compound concentration 1 uM, replicate 1
[6] = 24 h, 1 µM, compound concentration 1 uM, replicate 2
[7] = 24 h, 10 µM, compound concentration 10 uM, replicate 1
[8] = 24 h, 10 µM, compound concentration 10 uM, replicate 2
[9] = 48 h, 1 µM, compound concentration 1 uM, replicate 1
[10] = 48 h, 1 µM, compound concentration 1 uM, replicate 2
[11] = 48 h, 10 µM, compound concentration 10 uM, replicate 1
[12] = 48 h, 10 µM, compound concentration 10 uM, replicate 2

With CC(C)c1noc(N2CCC(COc3ccc(-c4ccc(S(C)(=O)=O)cc4)nc3)CC2)n1 [GSK-1292263] the “Population Apoptotic (%)” value [1] was 36%, the “Population Fragmented Nuclei (%)” value [1] was 14% and the “Population Healthy Nuclei (%)” value [1] was 31%. For the same molecule, the “Population Hoechst High Intensity Objects (%)” value [1] was 14%, the “Population Membrane Permeable-Phenotype (%)” value [1] was 8% and the “Population Mitochondria Different-Phenotype (%)” value [1] was 65%. For the same molecule, the “Population Mitotic Cells (%)” value [1] was 63%, the “Population Normal (%)” value [1] was 85% and the “Population Pyknosed Nuclei (%)” value [1] was 54%. For the same molecule, the “Population Tubulin-Different-Phenotype (%)” value [1] was 34%, the “Total Cell Count” value [1] was 304 and the “Population Apoptotic (%)” value [2] was 12%. For the same molecule, the “Population Fragmented Nuclei (%)” value [2] was 2%, the “Population Healthy Nuclei (%)” value [2] was 50% and the “Population Hoechst High Intensity Objects (%)” value [2] was 1%. For the same molecule, the “Population Membrane Permeable-Phenotype (%)” value [2] was 7%, the “Population Mitochondria Different-Phenotype (%)” value [2] was 15% and the “Population Mitotic Cells (%)” value [2] was 87%. The “Population Normal (%)” value [2] was 98%, the “Population Pyknosed Nuclei (%)” value [2] was 46% and the “Population Tubulin-Different-Phenotype (%)” value [2] was 16%. For the same molecule, the “Total Cell Count” value [2] was 228, the “Population Apoptotic (%)” value [3] was 50% and the “Population Fragmented Nuclei (%)” value [3] was 14%. The “Population Healthy Nuclei (%)” value [3] was 11%, the “Population Hoechst High Intensity Objects (%)” value [3] was 18% and the “Population Membrane Permeable-Phenotype (%)” value [3] was 16%. For the same molecule, the “Population Mitochondria Different-Phenotype (%)” value [3] was 68%, the “Population Mitotic Cells (%)” value [3] was 50% and the “Population Normal (%)” value [3] was 81%. For the same molecule, the “Population Pyknosed Nuclei (%)” value [3] was 74%, the “Population Tubulin-Different-Phenotype (%)” value [3] was 72% and the “Total Cell Count” value [3] was 276. The “Population Apoptotic (%)” value [4] was 13%, the “Population Fragmented Nuclei (%)” value [4] was 7% and the “Population Healthy Nuclei (%)” value [4] was 20%. The “Population Hoechst High Intensity Objects (%)” value [4] was 12%, the “Population Membrane Permeable-Phenotype (%)” value [4] was 8% and the “Population Mitochondria Different-Phenotype (%)” value [4] was 26%. For the same molecule, the “Population Mitotic Cells (%)” value [4] was 86%, the “Population Normal (%)” value [4] was 87% and the “Population Pyknosed Nuclei (%)” value [4] was 72%. The “Population Tubulin-Different-Phenotype (%)” value [4] was 26%, the “Total Cell Count” value [4] was 131 and the “Population Apoptotic (%)” value [5] was 39%. The “Population Fragmented Nuclei (%)” value [5] was 15%, the “Population Healthy Nuclei (%)” value [5] was 32% and the “Population Hoechst High Intensity Objects (%)” value [5] was 19%. The “Population Membrane Permeable-Phenotype (%)” value [5] was 2%, the “Population Mitochondria Different-Phenotype (%)” value [5] was 57% and the “Population Mitotic Cells (%)” value [5] was 60%. For the same molecule, the “Population Normal (%)” value [5] was 80%, the “Population Pyknosed Nuclei (%)” value [5] was 51% and the “Population Tubulin-Different-Phenotype (%)” value [5] was 37%. For the same molecule, the “Total Cell Count” value [5] was 316, the “Population Apoptotic (%)” value [6] was 15% and the “Population Fragmented Nuclei (%)” value [6] was 6%. The “Population Healthy Nuclei (%)” value [6] was 62%, the “Population Hoechst High Intensity Objects (%)” value [6] was 3% and the “Population Membrane Permeable-Phenotype (%)” value [6] was 8%. The “Population Mitochondria Different-Phenotype (%)” value [6] was 14%, the “Population Mitotic Cells (%)” value [6] was 84% and the “Population Normal (%)” value [6] was 96%. The “Population Pyknosed Nuclei (%)” value [6] was 31%, the “Population Tubulin-Different-Phenotype (%)” value [6] was 31% and the “Total Cell Count” value [6] was 270. The “Population Apoptotic (%)” value [7] was 58%, the “Population Fragmented Nuclei (%)” value [7] was 15% and the “Population Healthy Nuclei (%)” value [7] was 12%. For the same molecule, the “Population Hoechst High Intensity Objects (%)” value [7] was 23%, the “Population Membrane Permeable-Phenotype (%)” value [7] was 7% and the “Population Mitochondria Different-Phenotype (%)” value [7] was 78%. For the same molecule, the “Population Mitotic Cells (%)” value [7] was 41%, the “Population Normal (%)” value [7] was 76% and the “Population Pyknosed Nuclei (%)” value [7] was 72%. The “Population Tubulin-Different-Phenotype (%)” value [7] was 75%, the “Total Cell Count” value [7] was 298 and the “Population Apoptotic (%)” value [8] was 14%. For the same molecule, the “Population Fragmented Nuclei (%)” value [8] was 7%, the “Population Healthy Nuclei (%)” value [8] was 38% and the “Population Hoechst High Intensity Objects (%)” value [8] was 9%. For the same molecule, the “Population Membrane Permeable-Phenotype (%)” value [8] was 4%, the “Population Mitochondria Different-Phenotype (%)” value [8] was 32% and the “Population Mitotic Cells (%)” value [8] was 85%. The “Population Normal (%)” value [8] was 90%, the “Population Pyknosed Nuclei (%)” value [8] was 53% and the “Population Tubulin-Different-Phenotype (%)” value [8] was 55%. The “Total Cell Count” value [8] was 139, the “Population Apoptotic (%)” value [9] was 37% and the “Population Fragmented Nuclei (%)” value [9] was 16%. The “Population Healthy Nuclei (%)” value [9] was 41%, the “Population Hoechst High Intensity Objects (%)” value [9] was 14% and the “Population Membrane Permeable-Phenotype (%)” value [9] was 4%. For the same molecule, the “Population Mitochondria Different-Phenotype (%)” value [9] was 32%, the “Population Mitotic Cells (%)” value [9] was 62% and the “Population Normal (%)” value [9] was 85%. For the same molecule, the “Population Pyknosed Nuclei (%)” value [9] was 42%, the “Population Tubulin-Different-Phenotype (%)” value [9] was 35% and the “Total Cell Count” value [9] was 377. The “Population Apoptotic (%)” value [10] was 14%, the “Population Fragmented Nuclei (%)” value [10] was 4% and the “Population Healthy Nuclei (%)” value [10] was 80%. The “Population Hoechst High Intensity Objects (%)” value [10] was 4%, the “Population Membrane Permeable-Phenotype (%)” value [10] was 8% and the “Population Mitochondria Different-Phenotype (%)” value [10] was 3%. For the same molecule, the “Population Mitotic Cells (%)” value [10] was 85%, the “Population Normal (%)” value [10] was 95% and the “Population Pyknosed Nuclei (%)” value [10] was 14%. For the same molecule, the “Population Tubulin-Different-Phenotype (%)” value [10] was 22%, the “Total Cell Count” value [10] was 482 and the “Population Apoptotic (%)” value [11] was 63%. For the same molecule, the “Population Fragmented Nuclei (%)” value [11] was 24%, the “Population Healthy Nuclei (%)” value [11] was 10% and the “Population Hoechst High Intensity Objects (%)” value [11] was 25%. For the same molecule, the “Population Membrane Permeable-Phenotype (%)” value [11] was 8%, the “Population Mitochondria Different-Phenotype (%)” value [11] was 37% and the “Population Mitotic Cells (%)” value [11] was 36%. For the same molecule, the “Population Normal (%)” value [11] was 74%, the “Population Pyknosed Nuclei (%)” value [11] was 64% and the “Population Tubulin-Different-Phenotype (%)” value [11] was 58%. The “Total Cell Count” value [11] was 296, the “Population Apoptotic (%)” value [12] was 14% and the “Population Fragmented Nuclei (%)” value [12] was 8%. The “Population Healthy Nuclei (%)” value [12] was 62%, the “Population Hoechst High Intensity Objects (%)” value [12] was 3% and the “Population Membrane Permeable-Phenotype (%)” value [12] was 12%. For the same molecule, the “Population Mitochondria Different-Phenotype (%)” value [12] was 12%, the “Population Mitotic Cells (%)” value [12] was 85% and the “Population Normal (%)” value [12] was 96%. The “Population Pyknosed Nuclei (%)” value [12] was 28%, the “Population Tubulin-Different-Phenotype (%)” value [12] was 54% and the “Total Cell Count” value [12] was 176.

From ChEMBL document CHEMBL4689842, “EUbOPEN Chemogenomics Library wave 1” (2021)
